Legend:
[1] = Cytotoxicity against human KB3-1 cells after MTT assay; format: functional, cell-based; settings: KB 3-1
Procedure, shortened: (§1)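 IC50 after continuous 4-day exposure to varying drug concentrations, with MTT read at the end of day 4. A drug-free control was included. At least two runs, each in six replicate wells.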

[2] = Cytotoxicity against camptothecin-resistant human CPT-K5 cells after MTT assay; format: functional, cell-based
Procedure, shortened: (§2)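 Suspension cultures at 37 °C, 5% CO2, in RPMI with 10% heat-inactivated FBS, 2 mM L-glutamine, penicillin and streptomycin. Continuous 4-day exposure to a range of drug concentrations, then MTT read-out to give IC50. Drug-free control included. At least two runs, six replicate wells each.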

[3] = Cytotoxicity against camptothecin-resistant and TOP1 deficient mouse P388/CPT45 cells after MTT assay; format: functional, cell-based; settings: P388CPT45; procedure, shortened: as §2
[4] = Cytotoxicity against multidrug resistant human KBH5.0 cells overexpressing BCRP after MTT assay; format: functional, cell-based; settings: KBH5.0 cell; procedure, shortened: as §1
[5] = biological target: T1, DNA topoisomerase 1 (Homo sapiens) (UniProt P11387); experiment: Inhibition of human topoisomerase 1 mediated DNA cleavage assessed as effective drug concentration causing 10% YepG plasmid cleavage relative to camptothecin
T1 sequence (whole entry): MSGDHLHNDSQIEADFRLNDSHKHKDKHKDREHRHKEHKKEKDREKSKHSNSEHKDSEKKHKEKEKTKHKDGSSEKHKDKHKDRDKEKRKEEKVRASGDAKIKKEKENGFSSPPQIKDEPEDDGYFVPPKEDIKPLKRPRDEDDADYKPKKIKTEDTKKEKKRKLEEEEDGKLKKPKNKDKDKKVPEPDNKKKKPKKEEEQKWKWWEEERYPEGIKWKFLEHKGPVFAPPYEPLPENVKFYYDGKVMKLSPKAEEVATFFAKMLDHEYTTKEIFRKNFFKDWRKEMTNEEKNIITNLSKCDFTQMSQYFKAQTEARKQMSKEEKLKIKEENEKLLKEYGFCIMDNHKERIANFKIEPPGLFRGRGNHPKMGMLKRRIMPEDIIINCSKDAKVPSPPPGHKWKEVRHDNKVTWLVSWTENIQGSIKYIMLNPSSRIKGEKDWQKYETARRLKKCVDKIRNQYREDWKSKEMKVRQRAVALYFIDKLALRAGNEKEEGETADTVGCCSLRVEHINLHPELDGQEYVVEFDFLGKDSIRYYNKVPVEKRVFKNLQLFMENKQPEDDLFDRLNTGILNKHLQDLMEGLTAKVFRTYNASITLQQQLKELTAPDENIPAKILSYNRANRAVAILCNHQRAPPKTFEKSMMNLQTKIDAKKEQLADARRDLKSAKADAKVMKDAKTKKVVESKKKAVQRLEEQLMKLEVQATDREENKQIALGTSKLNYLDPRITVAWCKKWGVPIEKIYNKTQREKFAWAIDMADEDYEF
Procedure, shortened: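 Stopped with SDS and proteinase K, 1 h at 37 °C. Alkali-denatured with NaOH/EDTA/sucrose/bromophenol blue, then run on neutral agarose gel.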

[6] = Cytotoxicity against human RPMI8402 cells after MTT assay; format: functional, cell-based; settings: RPMI 8402; procedure, shortened: as §2
P388 = experiment: Cytotoxicity against mouse P388 cells after MTT assay; format: functional, cell-based; procedure, shortened: as §2
[7] = Cytotoxicity against multidrug resistant human KBV-1 cells overexpressing MDR1 after MTT assay; format: functional, cell-based; settings: KB-V1; procedure, shortened: as §1
MDA-MB-435 (human) [8] = experiment: Antitumor activity against human MDA-MB-435 cells xenografted in NCR/NU NU mouse assessed as tumor volume measured on day 42 initially dosed at 2 mg/kg, ip qd x 5/week for 2 weeks and was gradually increased to 6 mg/kg x 5/week schedule
MDA-MB-435 (human) [9] = experiment: Antitumor activity against human MDA-MB-435 cells xenografted in NCR/NU NU mouse assessed as tumor volume measured on day 14 initially dosed at 2 mg/kg, ip qd x 5/week for 2 weeks and was gradually increased to 6 mg/kg x 5/week schedule
MDA-MB-435 (human) [10] = experiment: Antitumor activity against human MDA-MB-435 cells xenografted in NCR/NU NU mouse assessed as tumor volume measured on day 49 initially dosed at 2 mg/kg, ip qd x 5/week for 2 weeks and was gradually increased to 6 mg/kg x 5/week schedule
MDA-MB-435 (human) [11] = experiment: Antitumor activity against human MDA-MB-435 cells xenografted in NCR/NU NU mouse assessed as tumor volume measured on day 28 initially dosed at 2 mg/kg, ip qd x 5/week for 2 weeks and was gradually increased to 6 mg/kg x 5/week schedule
MDA-MB-435 (human) [12] = experiment: Antitumor activity against human MDA-MB-435 cells xenografted in NCR/NU NU mouse assessed as tumor volume measured on day 35 initially dosed at 2 mg/kg, ip qd x 5/week for 2 weeks and was gradually increased to 6 mg/kg x 5/week schedule
MDA-MB-435 (human) [13] = experiment: Antitumor activity against human MDA-MB-435 cells xenografted in NCR/NU NU mouse assessed as tumor volume measured on day 7 initially dosed at 2 mg/kg, ip qd x 5/week for 2 weeks and was gradually increased to 6 mg/kg x 5/week schedule
MDA-MB-435 (human) [14] = experiment: Antitumor activity against human MDA-MB-435 cells xenografted in NCR/NU NU mouse assessed as tumor volume measured on day 21 initially dosed at 2 mg/kg, ip qd x 5/week for 2 weeks and was gradually increased to 6 mg/kg x 5/week schedule
MDA-MB-435 (human) [15] = experiment: Antitumor activity against human MDA-MB-435 cells xenografted in NCR/NU NU mouse assessed as tumor volume measured on day 21 initially dosed at 5 mg/kg, ip qd x 5/week for 2 weeks and was gradually increased to 6 mg/kg x 5/week for 2 weeks and adjusted to 6 mg/kg qd x 3/week for 1 week schedule
MDA-MB-435 (human) [16] = experiment: Antitumor activity against human MDA-MB-435 cells xenografted in NCR/NU NU mouse assessed as tumor volume measured on day 42 initially dosed at 5 mg/kg, ip qd x 5/week for 2 weeks and was gradually increased to 6 mg/kg x 5/week for 2 weeks and adjusted to 6 mg/kg qd x 3/week for 1 week schedule
MDA-MB-435 (human) [17] = experiment: Antitumor activity against human MDA-MB-435 cells xenografted in NCR/NU NU mouse assessed as tumor volume measured on day 28 initially dosed at 5 mg/kg, ip qd x 5/week for 2 weeks and was gradually increased to 6 mg/kg x 5/week for 2 weeks and adjusted to 6 mg/kg qd x 3/week for 1 week schedule
MDA-MB-435 (human) [18] = experiment: Antitumor activity against human MDA-MB-435 cells xenografted in NCR/NU NU mouse assessed as tumor volume measured on day 14 initially dosed at 5 mg/kg, ip qd x 5/week for 2 weeks and was gradually increased to 6 mg/kg x 5/week for 2 weeks and adjusted to 6 mg/kg qd x 3/week for 1 week schedule
MDA-MB-435 (human) [19] = experiment: Antitumor activity against human MDA-MB-435 cells xenografted in NCR/NU NU mouse assessed as tumor volume measured on day 49 initially dosed at 5 mg/kg, ip qd x 5/week for 2 weeks and was gradually increased to 6 mg/kg x 5/week for 2 weeks and adjusted to 6 mg/kg qd x 3/week for 1 week schedule
MDA-MB-435 (human) [20] = experiment: Antitumor activity against human MDA-MB-435 cells xenografted in NCR/NU NU mouse assessed as tumor volume measured on day 7 initially dosed at 5 mg/kg, ip qd x 5/week for 2 weeks and was gradually increased to 6 mg/kg x 5/week for 2 weeks and adjusted to 6 mg/kg qd x 3/week for 1 week schedule
MDA-MB-435 (human) [21] = experiment: Antitumor activity against human MDA-MB-435 cells xenografted in NCR/NU NU mouse assessed as tumor volume measured on day 35 initially dosed at 5 mg/kg, ip qd x 5/week for 2 weeks and was gradually increased to 6 mg/kg x 5/week for 2 weeks and adjusted to 6 mg/kg qd x 3/week for 1 week schedule
[22] = in the assay text read “relative to topotecan” for “relative to camptothecin”

Row | Structure (SMILES) | IC50 [1] | IC50 [2] | IC50 [3] | IC50 [4] | Activity [5, 22] | IC50 [6] | IC50 (P388) | IC50 [7] | Activity (MDA-MB-435 (human) [8]) | Activity (MDA-MB-435 (human) [9]) | Activity (MDA-MB-435 (human) [10]) | Activity (MDA-MB-435 (human) [11]) | Activity (MDA-MB-435 (human) [12]) | Activity (MDA-MB-435 (human) [13]) | Activity (MDA-MB-435 (human) [14]) | also measured
1 | CC[C@@]1(O)C(=O)OCc2c1cc1n(c2=O)Cc2cc3c(CN(C)C)c(O)ccc3nc2-1 [TOPOTECAN] | 40 nM | > 10000 nM | > 10000 nM | 440 nM | 1 | 21 nM | – | – | – | – | – | – | – | – | – | –
2 | CCOc1cc2c(=O)n(CCN(C)C)c3c4cc5c(cc4ncc3c2cc1OCC)OCO5 | 70 nM | 140 nM | 13 nM | 100 nM | – | 150 nM | 15 nM | 190 nM | – | – | – | – | – | – | – | Activity [5]: > 10
3 | CC[C@@]1(O)C(=O)OCc2c1cc1n(c2=O)Cc2cc3ccccc3nc2-1 [CAMPTOTHECIN] | – | > 10000 nM | > 10000 nM | – | – | 6 nM | – | – | – | – | – | – | – | – | – | –
4 | COc1cc2c(=O)n(CCN(C)CC#N)c3c4cc5c(cc4ncc3c2cc1OC)OCO5 | 5 nM | 980 nM | 220 nM | 27 nM | < 0.2 | 4 nM | 3 nM | 43 nM | 669 mm3 | 222 mm3 | 919 mm3 | 392 mm3 | 528 mm3 | 149 mm3 | 370 mm3 | –
5 | C#CCN(CC)CCn1c(=O)c2cc(OC)c(OC)cc2c2cnc3cc4c(cc3c21)OCO4 | 70 nM | > 10000 nM | 2300 nM | 110 nM | > 10 | 17 nM | 35 nM | 100 nM | 349 mm3 | 106 mm3 | 488 mm3 | 204 mm3 | 331 mm3 | 115 mm3 | 170 mm3 | –
6 | C#CCN(CCn1c(=O)c2cc(OC)c(OC)cc2c2cnc3cc4c(cc3c21)OCO4)C(C)C | 100 nM | > 10000 nM | 3700 nM | 70 nM | > 10 | 65 nM | 80 nM | 430 nM | 310 mm3 | 112 mm3 | 357 mm3 | 170 mm3 | 234 mm3 | 99 mm3 | 165 mm3 | –
7 | COc1cc2c(=O)n(CCN(C)CC(F)(F)F)c3c4cc5c(cc4ncc3c2cc1OC)OCO5 | 410 nM | > 10000 nM | > 10000 nM | 630 nM | > 10 | 250 nM | 250 nM | 1000 nM | – | – | – | – | – | – | – | –
8 | COc1cc2c(=O)n(CCN(CC(F)(F)F)C(C)C)c3c4cc5c(cc4ncc3c2cc1OC)OCO5 | 1000 nM | > 10000 nM | > 10000 nM | 1100 nM | > 10 | 1900 nM | 1100 nM | 4400 nM | – | – | – | – | – | – | – | –
9 | COc1cc2c(=O)n(CCN(CC#N)C(C)C)c3c4cc5c(cc4ncc3c2cc1OC)OCO5 | 6 nM | 1300 nM | 60 nM | 9 nM | < 0.2 | 2 nM | 2 nM | 43 nM | – | – | – | – | – | – | – | Activity (MDA-MB-435 (human) [15]): 213 mm3; Activity (MDA-MB-435 (human) [16]): 286 mm3; Activity (MDA-MB-435 (human) [17]): 220 mm3; Activity (MDA-MB-435 (human) [18]): 175 mm3; Activity (MDA-MB-435 (human) [19]): 314 mm3; Activity (MDA-MB-435 (human) [20]): 142 mm3; Activity (MDA-MB-435 (human) [21]): 250 mm3
10 | CCN(CC#N)CCn1c(=O)c2cc(OC)c(OC)cc2c2cnc3cc4c(cc3c21)OCO4 | 4 nM | 670 nM | 130 nM | 7 nM | < 0.2 | 1 nM | 1 nM | 34 nM | 361 mm3 | 156 mm3 | 435 mm3 | 202 mm3 | 293 mm3 | 100 mm3 | 178 mm3 | –
11 | CCN(CCn1c(=O)c2cc(OC)c(OC)cc2c2cnc3cc4c(cc3c21)OCO4)CC(F)(F)F | 650 nM | > 10000 nM | > 10000 nM | 750 nM | > 10 | 700 nM | 610 nM | 2900 nM | 543 mm3 | 176 mm3 | 718 mm3 | 310 mm3 | 435 mm3 | 127 mm3 | 268 mm3 | –
